Molecules are shown by their SMILES.

The values below come from ChEMBL document CHEMBL1146312, “Synthesis of OSW saponin analogs with modified sugar residues and their antiproliferative activities” (Bioorg Med Chem Lett, 2007).

Common to all, as to assay type: functional, cell-based
Experiment [1] deals with HeLa. Briefly: Antiproliferative activity against human HeLa cells. Summed up:
(§1)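 Proliferation of human RKO colon carcinoma, Jurkat T-cell leukemia and HeLa cervical cancer cells was followed by [3H]-thymidine incorporation. IC50 values were taken from this read-out.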

Experiment [2] deals with Jurkat. Briefly: Antiproliferative activity against human Jurkat cells. Summed up: as §1
For experiment [3], the system named is RKO. Briefly: Antiproliferative activity against human RKO cells. In a few lines: as §1

`CCCCCCCCCCCCOC(=O)[C@@H](C)[C@@]1(O)[C@@H](O[C@@H]2OC[C@H](O)[C@H](O)[C@H]2OC(C)=O)C[C@H]2[C@@H]3CC=C4C[C@@H](O)CC[C@]4(C)[C@H]3CC[C@@]21C`: the IC50 (usually the concentration at which inhibition is half-maximal) in experiment [1] was 1200 nM; in experiment [2], 78 nM.

As for `C=CCO[C@@H]1[C@@H](OC(C)=O)[C@H](O[C@H]2C[C@H]3[C@@H]4CC=C5C[C@@H](O)CC[C@]5(C)[C@H]4CC[C@]3(C)[C@@]2(O)[C@H](C)C(=O)OCCCCCCCCCCCC)OC[C@@H]1O`, the IC50 turned out to be 1700 nM in experiment [3] and 1100 nM in experiment [1].

Turning to `CCCCCCCCCCCCOC(=O)[C@@H](C)[C@@]1(O)[C@@H](O[C@@H]2OC[C@H](O)[C@H](O[C@@H]3OC[C@@H](O)[C@H](O)[C@H]3OC(=O)c3ccc(OC)cc3)[C@H]2OC(C)=O)C[C@H]2[C@@H]3CC=C4C[C@@H](O)CC[C@]4(C)[C@H]3CC[C@@]21C`, the values for the IC50 in experiment [3], in experiment [1] and in experiment [2] were 0.7 nM, 71 nM and 15 nM, respectively.
